Source: ChEMBL document CHEMBL3877293, “Synthesis and Antineoplastic Evaluation of Novel Unsymmetrical 1,3,4-Oxadiazoles” (J Med Chem, 2016)
pIC50: −log10 of the molar value.

Legend:
[1] = Antiproliferative activity against human MCF7 cells after 72 hrs by XTT assay; format: functional, cell-based; details: MCF7, 72 h
Summary of the method: (§1)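 Cells plated at 1500–2000 per well by doubling time, treated after 24 h with a concentration series in six triplicate wells, and incubated 72 h without a medium change. XTT reagent was then added for 4 h at 37 °C and absorbance read at 490 nm. IC50 is the concentration halving absorbance versus untreated cells. Experiments run in triplicate.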

[2] = Antiproliferative activity against human HeLa cells after 72 hrs by XTT assay; format: functional, cell-based; summary of the method: as §1

Structure (SMILES) | pIC50 [1] | pIC50 [2]
c1ccc(-c2nnc(-c3nn(-c4ccccc4)c4c3Cc3ccccc3-4)o2)cc1 | 5.12 | < 5.00
Cn1nc(-c2nnc(-c3ccccc3)o2)c2c1-c1ccccc1C2 | < 5.00 | < 5.00
Cc1ccc(Cc2nnc(-c3c[nH]c4c3Cc3ccccc3-4)o2)cc1 | 5.37 | < 5.00
Cc1[nH]c2c(c1-c1nnc(-c3ccccc3)o1)Cc1cc(Cl)ccc1-2 | < 5.00 | 5.35
Clc1cccc(-c2nnc(-c3c[nH]c4c3Cc3ccccc3-4)o2)c1 | < 5.00 | < 5.00
COc1cc(-c2nnc(-c3c[nH]c4c3Cc3ccccc3-4)o2)cc(OC)c1OC | < 5.00 | < 5.00
Cc1[nH]c2c(c1-c1nnc(-c3ccccc3)o1)Cc1cc(Br)ccc1-2 | 5.37 | 6.29
Cc1[nH]c2c(c1-c1nnc(-c3ccccc3)o1)Cc1cc(C3CC3)ccc1-2 | 5.64 | 5.80
Clc1ccc(-c2nnc(-c3c[nH]c4c3Cc3ccccc3-4)o2)cc1 | < 5.00 | < 5.00
Clc1ccc(-c2nnc(-c3c[nH]c4c3Cc3ccccc3-4)o2)cc1Cl | < 5.00 | < 5.00
c1ccc2c(c1)Cc1c(-c3nnc(C4CCCCC4)o3)c[nH]c1-2 | < 5.00 | < 5.00
Cc1ccc2c(c1)Cc1c-2[nH]c(C)c1-c1nnc(-c2ccccc2)o1 | < 5.00 | 5.28
COc1ccc2c(c1)-c1[nH]c(C)c(-c3nnc(-c4ccccc4)o3)c1C2 | < 5.00 | < 5.00
c1ccc(Cc2nnc(-c3c[nH]c4c3Cc3ccccc3-4)o2)cc1 | < 5.00 | < 5.00
Clc1ccc(Cc2nnc(-c3c[nH]c4c3Cc3ccccc3-4)o2)cc1 | < 5.00 | < 5.00
CC(C)(C)c1ccc(-c2nnc(-c3c[nH]c4c3Cc3ccccc3-4)o2)cc1 | 5.02 | 5.47
